Results on 37 molecules are retold here after ChEMBL document CHEMBL4007404, “Identification of High-Potency Human TLR8 and Dual TLR7/TLR8 Agonists in Pyrimidine-2,4-diamines” (J Med Chem, 2017).

The source made the active and inactive calls. The rule behind the calls is not given here.

In one assay the target is T1, Toll-like receptor 8 (Homo sapiens, UniProt Q9NR97).
T1 sequence (Q9NR97 whole entry): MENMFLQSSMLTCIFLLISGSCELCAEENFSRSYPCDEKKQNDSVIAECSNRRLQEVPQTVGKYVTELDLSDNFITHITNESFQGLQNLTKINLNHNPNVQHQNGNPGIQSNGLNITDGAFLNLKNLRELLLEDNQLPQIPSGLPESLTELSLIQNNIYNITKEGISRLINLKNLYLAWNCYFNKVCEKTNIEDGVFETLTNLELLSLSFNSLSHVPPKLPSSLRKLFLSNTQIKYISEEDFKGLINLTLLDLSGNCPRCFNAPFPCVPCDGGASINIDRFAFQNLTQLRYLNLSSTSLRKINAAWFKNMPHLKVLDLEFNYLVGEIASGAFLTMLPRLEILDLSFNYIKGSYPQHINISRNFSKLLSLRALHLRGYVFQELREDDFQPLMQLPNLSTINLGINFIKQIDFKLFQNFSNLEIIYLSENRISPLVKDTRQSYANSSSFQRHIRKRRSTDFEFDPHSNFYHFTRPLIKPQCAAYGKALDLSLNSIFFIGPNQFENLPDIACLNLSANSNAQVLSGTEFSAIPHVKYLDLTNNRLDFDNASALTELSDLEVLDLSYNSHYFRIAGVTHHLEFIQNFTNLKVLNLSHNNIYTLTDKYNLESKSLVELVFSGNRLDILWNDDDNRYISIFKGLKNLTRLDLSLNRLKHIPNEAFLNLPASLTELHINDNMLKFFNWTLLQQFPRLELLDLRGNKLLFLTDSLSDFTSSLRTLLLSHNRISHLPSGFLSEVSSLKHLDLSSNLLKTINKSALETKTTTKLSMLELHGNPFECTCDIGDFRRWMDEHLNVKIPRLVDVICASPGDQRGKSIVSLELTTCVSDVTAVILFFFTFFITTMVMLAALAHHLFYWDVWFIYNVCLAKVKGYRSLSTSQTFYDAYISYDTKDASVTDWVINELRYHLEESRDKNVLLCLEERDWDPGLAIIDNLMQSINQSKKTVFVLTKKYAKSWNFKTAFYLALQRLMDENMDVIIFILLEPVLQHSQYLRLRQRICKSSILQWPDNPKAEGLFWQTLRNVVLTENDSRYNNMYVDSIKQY
In words: Agonist activity at human TLR8 expressed in HEK293 cells co-expressing secreted alkaline phosphatase assessed as induction of NF-kappaB/AP-1 promoter activity by measuring increase in secreted alkaline phosphatase level by spectrophotometric method. It counts as cell-based. An outline of the steps:
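HEK293 cells stably co-transfected with the relevant human TLR (2, 3, 4, 5, 7, 8 or 9) plus an NF-κB/AP-1-driven secreted alkaline phosphatase reporter, kept in selection medium. Cells at ~10⁵ cells/ml were exposed to graded concentrations of stimuli in 384-well format, liquid-handler assisted. Supernatant sAP was read at 620 nm with an alkaline phosphatase-specific chromogen.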

Assay [1] concerns the target T2, Toll-like receptor 8 (Homo sapiens) (UniProt Q9NR97).
T2 sequence (whole entry): T1 sequence (Q9NR97 whole entry)
The experiment in a line: Agonist activity at TLR8 in human PBMC assessed as induction of TNF-alpha production after 16 hrs by multiplexed immunoassay. An outline of the steps: (§1)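 Fresh human PBMCs were isolated from venous blood in cell preparation tubes. They were stimulated at 10^5 cells per well for 16 h with graded compound concentrations. Supernatants were taken off by centrifugation and assayed in duplicate on a 41-analyte magnetic bead cytokine/chemokine multiplex panel. Panel analytes include IFN-α2, IFN-γ, IL-12 (p40) and TNF-α.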

In assay [2] the target is T2, Toll-like receptor 8 (Homo sapiens). The experiment in a line: Agonist activity at TLR8 in human PBMC assessed as induction of IL-12p40 production after 16 hrs by multiplexed immunoassay. The gist of the method:
as §1

For assay [3] the target is unchanged. In words: Agonist activity at TLR8 in human PBMC assessed as induction of IFN-gamma production after 16 hrs by multiplexed immunoassay. An outline of the steps:
as §1

For assay [4], the target named is T3, Toll-like receptor 7 (Homo sapiens) (UniProt Q9NYK1).
T3 sequence (whole entry): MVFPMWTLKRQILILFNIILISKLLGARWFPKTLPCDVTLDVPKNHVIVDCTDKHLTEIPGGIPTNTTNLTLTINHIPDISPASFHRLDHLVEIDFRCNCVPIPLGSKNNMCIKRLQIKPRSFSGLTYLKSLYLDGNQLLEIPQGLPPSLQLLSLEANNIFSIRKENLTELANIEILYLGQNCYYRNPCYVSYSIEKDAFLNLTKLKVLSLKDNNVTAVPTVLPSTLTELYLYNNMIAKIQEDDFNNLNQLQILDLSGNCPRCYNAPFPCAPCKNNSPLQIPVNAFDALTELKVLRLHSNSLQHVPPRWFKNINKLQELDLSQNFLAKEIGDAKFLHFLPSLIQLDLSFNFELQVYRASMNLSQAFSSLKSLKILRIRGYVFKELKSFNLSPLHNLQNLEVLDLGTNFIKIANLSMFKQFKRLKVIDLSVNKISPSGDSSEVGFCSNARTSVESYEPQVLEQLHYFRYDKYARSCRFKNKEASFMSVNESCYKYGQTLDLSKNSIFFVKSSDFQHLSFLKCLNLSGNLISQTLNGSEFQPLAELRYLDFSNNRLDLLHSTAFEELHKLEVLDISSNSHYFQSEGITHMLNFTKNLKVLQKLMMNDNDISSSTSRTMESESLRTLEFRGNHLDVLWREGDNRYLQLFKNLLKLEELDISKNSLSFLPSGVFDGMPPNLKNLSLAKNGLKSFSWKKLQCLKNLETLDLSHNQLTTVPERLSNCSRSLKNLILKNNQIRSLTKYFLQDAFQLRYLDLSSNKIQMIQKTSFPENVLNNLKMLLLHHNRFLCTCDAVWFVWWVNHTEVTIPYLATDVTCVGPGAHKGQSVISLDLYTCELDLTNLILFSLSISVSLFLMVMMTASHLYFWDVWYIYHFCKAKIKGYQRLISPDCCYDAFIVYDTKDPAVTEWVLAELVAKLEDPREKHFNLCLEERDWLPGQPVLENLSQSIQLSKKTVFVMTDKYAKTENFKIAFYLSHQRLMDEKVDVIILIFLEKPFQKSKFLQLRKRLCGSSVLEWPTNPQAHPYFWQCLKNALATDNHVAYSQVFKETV
The experiment in a line: Agonist activity at human TLR7 expressed in HEK293 cells co-expressing secreted alkaline phosphatase assessed as induction of NF-kappaB/AP-1 promoter activity by measuring increase in secreted alkaline phosphatase level at 100 uM by spectrophotometric method. It counts as cell-based.

Assay [5] deals with T3, Toll-like receptor 7 (Homo sapiens). The experiment in a line: Agonist activity at TLR7 in human PBMC assessed as induction of IFN-alpha production after 16 hrs by multiplexed immunoassay. The gist of the method: as §1
The target in assay [6] is T2, Toll-like receptor 8 (Homo sapiens). The experiment in a line: Agonist activity at human TLR8 expressed in HEK293 cells co-expressing secreted alkaline phosphatase assessed as induction of NF-kappaB/AP-1 promoter activity by measuring increase in secreted alkaline phosphatase level at 100 uM by spectrophotometric method. The class given is cell-based. The gist of the method: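 HEK293 cells stably co-transfected with human TLR8 and NF-κB/AP-1-driven secreted alkaline phosphatase, kept in selection medium. Cells seeded at ~10⁵ cells/ml in 384-well plates with graded stimulus concentrations. Supernatant sAP read spectrophotometrically at 620 nm with an alkaline phosphatase-specific chromogen. TLR-2/-3/-4/-5/-9 reporter lines served as counter-screens.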

The EC50 is the concentration that produces a half-maximal response. `CCCCNc1nc(N)nc(C)c1CCCN1C(=O)c2ccccc2C1=O`: the EC50 on Toll-like receptor 8 worked out at 453 nM.

Regarding `CCCCNc1nc(N)nc(C)c1CCCN1CCNCC1`, the EC50 on Toll-like receptor 8 turned out to be 500 nM.

On to `CCCCNc1nc(N)nc(C)c1CCCn1ccc2ccccc21`, for which the EC50 at Toll-like receptor 8 was 1100 nM.

Consider `CCCCNc1nc(N)nc(C)c1CCCN1Cc2ccccc2C1`, for which, on Toll-like receptor 8, the EC50 is 29 nM. Further, the outcome in assay [1], in assay [2] and in assay [3] was Active.

For the molecule `CCCCNc1nc(N)nc(C)c1CCCN(CC)CC`, at Toll-like receptor 8, the EC50 was determined as 254 nM. For the same molecule, the outcome in assay [4] was inactive.

As to `CCCCCc1c(C)nc(N)nc1NCCCC`, the EC50 on Toll-like receptor 8 came out at 1220 nM.

`CCCCNc1nc(N)nc(C)c1CCCn1c(C)nc2ccccc21`: the EC50 at Toll-like receptor 8 was found to be 366 nM. The result in assay [1], in assay [2], in assay [3] and in assay [5] was Active.

Consider `CCCCNc1nc(N)nc(C)c1CCCN1CCCC1`, for which the EC50 on Toll-like receptor 8 was 110 nM.

For the molecule `CCCCNc1nc(N)nc(C)c1CCCN1CCCCC1`, the EC50 on Toll-like receptor 8 amounted to 133 nM. Moreover, the outcome in assay [1], in assay [2] and in assay [3] was Active.

With `CCCCNc1nc(N)nc(C)c1CCCN(C)C`, the EC50 at Toll-like receptor 8 worked out at 126 nM.

On to `CCCCNc1nc(N)nc(C)c1CCCN1CCSCC1`, for which the EC50 at Toll-like receptor 8 stood at 167 nM.

As to `CCCCNc1nc(N)nc(C)c1CC`, the EC50 at Toll-like receptor 8 amounted to 1660 nM.

As to `CCCCNc1nc(N)nc(C)c1CCCCO`, the EC50 on Toll-like receptor 8 came out at 1310 nM.

`CCCCNc1nc(N)nc(C)c1C#CCN1CCOCC1`: the EC50 on Toll-like receptor 8 amounted to 16200 nM. The result in assay [4] was inactive.

Turning to `CCCCNc1nc(N)nc(C)c1CCCCN1CCOCC1`, the EC50 at Toll-like receptor 8 was determined as 128 nM.

On to `CCCCNc1nc(N)nc(C)c1CCCN1CCOCC1`, for which the EC50 at Toll-like receptor 8 is 280 nM.

Consider `CCCCNc1nc(N)nc(C)c1C`, for which the EC50 on Toll-like receptor 8 turned out to be 3280 nM.

With `CCCCNc1nc(N)nc(C)c1CCCn1cccn1`, at Toll-like receptor 8, the concentration giving a half-maximal response (EC50) amounted to 1050 nM.

Regarding `CCCCNc1nc(N)nc(C)c1CCCN1CCN(C(=O)OC(C)(C)C)CC1`, the EC50 on Toll-like receptor 8 came out at 300 nM. In assay [4], the result was inactive.

For `CCCCNc1nc(N)nc(C)c1CCCCCc1ccccc1`, the concentration giving a half-maximal response (EC50) on Toll-like receptor 8 turned out to be 830 nM.

Take `CCCCNc1nc(N)nc(C)c1CCCC(C)(C)O`: at Toll-like receptor 8, the EC50 is 1220 nM.

Take `CCCCNc1nc(N)nc(C)c1CCCCc1ccccc1`: at Toll-like receptor 8, the EC50 came to 857 nM.

Turning to `CCCC#Cc1c(C)nc(N)nc1NCCCC`, at Toll-like receptor 8, the EC50 amounted to 5000 nM. Besides, the result in assay [4] was inactive.

`CCCCNc1nc(N)nc(C)c1CCC(C)(C)O`: on Toll-like receptor 8, the concentration giving a half-maximal response (EC50) is 3140 nM.

For the molecule `CCCCNc1nc(N)nc(C)c1CCCC1CCCCC1`, the result in assay [6] was inactive.

With `CCCCNc1nc(N)nc(C)c1C#CCN1CCCCC1`, the EC50 at Toll-like receptor 8 is 3790 nM. Besides, in assay [4], the result was inactive.

As to `C#Cc1c(C)nc(N)nc1NCCCC`, the EC50 on Toll-like receptor 8 came to 4900 nM. In addition, the outcome in assay [4] was inactive.

As for `CCCCNc1nc(N)nc(C)c1CCCN1CCN(c2ccccc2)CC1`, the EC50 at Toll-like receptor 8 turned out to be 92 nM.

For `CCCCNc1nc(N)nc(C)c1CCCc1ccccc1`, on Toll-like receptor 8, the EC50 came to 749 nM. Moreover, the result in assay [3] was inactive. In assay [5], the outcome was Active.

For `CCCCNc1nc(N)nc(C)c1C#CCc1ccccc1`, the result in assay [4] and in assay [6] was inactive.

In the case of `CCCCNc1nc(N)nc(C)c1CCc1ccccc1`, the EC50 on Toll-like receptor 8 came to 1190 nM.

On to `CCCCNc1nc(N)nc(C)c1CCCN1CCN(C)CC1`, for which the EC50 on Toll-like receptor 8 is 179 nM.

`CCCCNc1nc(N)nc(C)c1CCCN1CCCCCC1`: at Toll-like receptor 8, the concentration for a half-maximal effect (EC50) stood at 178 nM.

As to `CCCCNc1nc(N)nc(C)c1C#C[Si](C)(C)C`, at Toll-like receptor 8, the EC50 came to 9240 nM. In addition, the result in assay [4] was inactive.

As to `CCCCNc1nc(N)nc(C)c1CCCC`, the EC50 on Toll-like receptor 8 amounted to 780 nM.

Regarding `CCCCNc1nc(N)nc(C)c1CCCn1cncn1`, the EC50 at Toll-like receptor 8 turned out to be 1050 nM.

As for `CCCCNc1nc(N)nc(C)c1CCCN(C)CCOC`, at Toll-like receptor 8, the EC50 was 203 nM.
